Assay results from different studies.
Each line is one published result; the experiments were not run side by side.
Dipeptidyl peptidase 8: Dipeptidyl peptidase 8 (Homo sapiens, UniProt Q6V1X1)
ALOX5: Polyunsaturated fatty acid 5-lipoxygenase (ALOX5, Homo sapiens, UniProt P09917)
HTR1D: 5-hydroxytryptamine receptor 1D (HTR1D, Homo sapiens, UniProt P28221)

C#CCNC(=O)c1cc2ccc(N(CC)CC)cc2oc1=O
IC50 (Acetylcholinesterase (Ache, Mus musculus, UniProt P21836); enzyme activity; inhibitor; Ellman; pH 7.6): 1 µM

CC(C)Cc1ccc([C@@H](C)C(=O)O)cc1
IC50 (Histone acetyltransferase KAT2B (KAT2B, Homo sapiens, UniProt Q92831); enzyme activity; inhibitor; mobility shift): ~6000 µM

CC[C@H]1NC(=O)[C@@H]2CSC(=N2)[C@@H](Cc2ccccc2)N(C)C(=O)[C@@H]2CCCN2C(=O)[C@H](C(C)C)N(C)C(=O)[C@H](Cc2ccccc2)OC(=O)[C@H](C)[C@@H](C)NC(=O)[C@@H]([C@@H](C)O)NC(=O)[C@@H](CC(C)C)N(C)C(=O)[C@@H]2CSC1=N2
IC50 (Dipeptidyl peptidase 8; enzyme activity; inhibitor): 11.5 µM

C[C@H](NC(=O)[C@@H](CCC(=O)O)NC(=O)CN1CCN(CC(=O)O)CCN(CC(=O)O)CCN(CC(=O)O)CC1)C(=O)N[C@@H](Cc1ccc(O)cc1)C(=O)NCC(=O)N[C@@H](Cc1c[nH]c2ccccc12)C(=O)N[C@H](C(=O)N[C@@H](CC(=O)O)C(=O)N[C@@H](Cc1cccc2ccccc12)C(N)=O)c1ccccc1
IC50 (Gastrin/cholecystokinin type B receptor (Rattus norvegicus, UniProt P30553); ligand displacement; radioligand): 0.0568 µM

OC12CCCCC1C(c1ccccc1)NCC2 (stereo not shown)
Ki (Sodium-dependent serotonin transporter (Slc6a4, Rattus norvegicus, UniProt P31652); ligand displacement; radioligand): > 20 µM

CSCC[C@H](NC(=O)[C@@H]1CCCN1C(=O)CNC(=O)c1ccc2c(c1)C(=O)OC21c2ccc(O)cc2Oc2cc(O)ccc21)C(=O)N[C@@H](CCC(N)=O)C(=O)N[C@H](C(=O)N[C@@H](CO)C(=O)N[C@H](C(=O)N1CCC[C@H]1C(=O)N[C@@H](CCCCN)C(=O)N[C@@H](CC(N)=O)C(=O)NCC(=O)O)[C@@H](C)OP(=O)(O)O)[C@@H](C)O
Kd (Serine/threonine-protein kinase PLK2, polo-box (PLK2, Homo sapiens, UniProt Q9NYY3); binding; FP): 0.0504 µM

COc1cc(Nc2ncc(F)c(Nc3ccc4c(n3)NC(=O)C(C)(C)O4)n2)cc(OC)c1OC
IC50 (ALOX5; enzyme activity; inhibitor): 5.01 µM

CC(C)C[C@@H]1C(=O)N[C@H]([C@@H](C)O)C(=O)N[C@H](C)[C@@H](C)C(=O)O[C@@H](Cc2ccccc2)C(=O)N(C)[C@@H](C(C)C)C(=O)N2CCC[C@H]2C(=O)N(C)[C@H](Cc2ccccc2)C2=N[C@@H](CS2)C(=O)N[C@H](C)C2=N[C@@H](CS2)C(=O)N1C
IC50 (Dipeptidyl peptidase 8; enzyme activity; inhibitor): 16.6 µM

Cn1cc(-c2cc(F)cc(N3CCn4c(cc5c4CCCC5)C3=O)c2CO)cc(Nc2ccc(N3CCN(C4COC4)CC3)cn2)c1=O
Ki (Tyrosine-protein kinase Yes (YES1, Homo sapiens, UniProt P07947); enzyme activity; inhibitor; FRET): 0.637 µM

CCCCCc1cc(O)c2c(c1)OC(C)(CCC=C(C)C)C=C2 (stereo not shown)
IC50 (ALOX5; enzyme activity; inhibitor): 1.6 µM

COc1ccccc1N1CCN(Cc2coc3c(Cl)cc(Cl)cc3c2=O)CC1
Ki (HTR1D; ligand displacement; radioligand): 2.06 µM

COC[C@H]1OC(=O)c2coc3c2[C@@]1(C)C1=C(C3=O)[C@@H]2CCC(=O)[C@@]2(C)C[C@H]1OC(C)=O
Kd (TGF-beta receptor type-2 (TGFBR2, Homo sapiens, UniProt P37173); cell-free assay; competition with immobilised ligand): > 10 µM

COc1ccccc1N1CCN(Cc2coc3ccc(C)cc3c2=O)CC1
Ki (HTR1D; ligand displacement; radioligand): 0.464 µM

C[C@H](N)Cn1ncc2ccc3c(c21)CCCO3
Ki (HTR1D; ligand displacement; radioligand): 6.9 µM

CCOc1ccccc1N1CCN(Cc2coc3ccccc3c2=O)CC1
Ki (HTR1D; ligand displacement; radioligand): 0.633 µM

CC(C)S[C@@H]1O[C@H](CO)[C@H](O)[C@H](O)[C@H]1O
Ki (Beta-galactosidase (lacZ, Escherichia coli K-12, UniProt P00722); enzyme activity; inhibitor; fluorescence): 36 µM
